The record followed here is ChEMBL document CHEMBL1629539, “Configuration of the 5'-methyl group modulates the biophysical and biological properties of locked nucleic acid (LNA) oligonucleotides” (J Med Chem, 2010).

The source made the active and inactive calls. No cut-off for these calls is given here.

Data set [1] deals with Mus musculus. Put plainly: Hepatoprotective activity in BALB/c mouse assessed as at 23 mg/kg, ip assessed as reduction of plasma alanine amino transferase levels after 72 hrs post dose. It counts as functional, organism-based. Further details: dose 23 mg/kg. In outline:
(§1)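 Balb-c mice, 4 per group, one ip dose at 23 or 46 mg/kg of 14-mer fully phosphorothioate gapmer ASO targeting PTEN. Sacrifice 72 h after dosing. Liver PTEN mRNA quantified by quantitative RT-PCR, expressed as % down-regulation versus saline-treated animals. Plasma ALT (IU/L) measured after sacrifice.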

In data set [2] the test system is Mus musculus. Put plainly: Hepatoprotective activity in BALB/c mouse assessed as at 46 mg/kg, ip assessed as reduction of plasma alanine amino transferase levels after 72 hrs post dose. It counts as functional, organism-based. Also noted: dose 46 mg/kg. Put shortly: as §1
The subject of data set [3] is Mus musculus. The data set can be described thus: Reduction in PTEN mRNA expression in BALB/c mouse liver at 46 mg/kg, ip measured 72 hrs post dose by Rt-PCR. Further details: dose 46 mg/kg. In kind it is functional, organism-based. In outline:
as §1

Data set [4] has as its system Mus musculus. The data set can be described thus: Reduction in PTEN mRNA expression in BALB/c mouse liver at 23 mg/kg, ip measured 72 hrs post dose by Rt-PCR. It counts as functional, organism-based. Further details: dose 23 mg/kg. Put shortly: as §1
Data set [5] has as its system Mus musculus. The data set can be described thus: Reduction in PTEN mRNA expression in ip dosed BALB/c mouse liver administered twice weekly for 3 weeks measured after 72 hrs post last dose. In kind it is functional. In outline:
(§2)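 Balb-c mice (n = 4/group) dosed ip twice a week for 3 weeks at 0.5, 1.5, 4.5 and 15 mg/kg of PTEN-targeting 14-mer phosphorothioate gapmer. Sacrifice 72 h after last dose. Liver PTEN mRNA by quantitative RT-PCR as % versus saline, with ED50 derived from dose-response. Plasma ALT (IU/L) recorded. Spleen weight given as fold increase over saline group.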

Data set [6] has as its system Mus musculus. Put plainly: Hepatoprotective activity in BALB/c mouse assessed as reduction of plasma alanine amino transferase levels at 15 mg/kg, ip administered twice weekly for 3 weeks measured after 72 hrs post last dose. It counts as functional, organism-based. Also noted: dose 15 mg/kg. Put shortly: as §2
For data set [7], the system named is Mus musculus. The data set can be described thus: Toxicity in BALB/c mouse assessed as increase in spleen weight at 1.5 mg/kg, ip administered twice weekly for 3 weeks measured after 72 hrs post last dose. In kind it is organism-based. Also noted: dose 1.5 mg/kg, route intraperitoneal. To be noted: in vivo. In outline: as §2
Data set [8] deals with Mus musculus. The data set can be described thus: Toxicity in BALB/c mouse assessed as increase in spleen weight at 4.5 mg/kg, ip administered twice weekly for 3 weeks measured after 72 hrs post last dose. In kind it is organism-based. To be noted: in vivo. Also noted: dose 4.5 mg/kg, route intraperitoneal. In outline:
as §2

The test system of data set [9] is Mus musculus. The data set can be described thus: Toxicity in BALB/c mouse assessed as increase in spleen weight at 15 mg/kg, ip administered twice weekly for 3 weeks measured after 72 hrs post last dose. Also noted: dose 15 mg/kg, route intraperitoneal. Conditions: in vivo. It counts as organism-based. Put shortly:
as §2

Data set [10] has as its system Mus musculus. Put plainly: Reduction in PTEN mRNA expression in BALB/c mouse liver at 12 mg/kg, ip administered as single dose measured 72 hrs post dose. It counts as functional. To be noted: route intraperitoneal. In outline:
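Single ip injection at 12 or 60 mg/kg of phosphorothioate gapmer (14-base deoxy gap, two modified nucleotides per wing) against PTEN in Balb-c mice, n = 4/group. After sacrifice, liver PTEN mRNA reported as % down-regulation versus saline controls, and plasma ALT (IU/L) measured as the liver toxicity read-out.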

The subject of data set [11] is Mus musculus. Put plainly: Hepatotoxicity in BALB/c mouse liver at 60 mg/kg, ip administered as single dose measured 72 hrs post dose.

For the compound `Cc1cn([C@@H]2O[C@@]3(COP(O)(=S)O[C@H]4[C@H]5OC[C@]4(COP(O)(=S)O[C@H]4[C@H]6OC[C@]4(COP(O)(=S)O[C@H]4[C@H]7OC[C@]4(COP(O)(=S)O[C@H]4[C@H]8OC[C@]4(COP(O)(=S)O[C@H]4[C@H]9OC[C@]4(COP(O)(=S)O[C@H]4[C@H]%10OC[C@]4(COP(O)(=S)O[C@H]4[C@H]%11OC[C@]4([C@H](C)O)O[C@H]%11n4ccc(=O)[nH]c4=O)O[C@H]%10n4ccc(N)nc4=O)O[C@H]9n4cnc9c(N)ncnc94)O[C@H]8n4cc(C)c(=O)[nH]c4=O)O[C@H]7n4cnc7nc(N)[nH]c(=O)c74)O[C@H]6n4cnc6nc(N)[nH]c(=O)c64)O[C@H]5N4CCC(N)=NC4=O)CO[C@@H]2[C@@H]3OP(O)(=S)OC[C@@]23CO[C@@H]([C@H](n4cnc5nc(N)[nH]c(=O)c54)O2)[C@@H]3OP(O)(=S)OC[C@@]23CO[C@@H]([C@H](n4ccc(N)nc4=O)O2)[C@@H]3OP(O)(=S)OC[C@@]23CO[C@@H]([C@H](n4cnc5c(N)ncnc54)O2)[C@@H]3OP(O)(=S)OC[C@@]23CO[C@@H]([C@H](n4cnc5nc(N)[nH]c(=O)c54)O2)[C@@H]3OP(O)(=S)OC[C@@]23CO[C@@H]([C@H](n4ccc(N)nc4=O)O2)[C@@H]3OP(O)(=S)OC[C@@]23CO[C@@H]([C@H](n4ccc(=O)[nH]c4=O)O2)[C@@H]3O)c(=O)[nH]c1=O` (stereo partly drawn), the result with Mus musculus [1], in the data set on Mus musculus [2] and in the data set with Mus musculus [6] was Active. The inhibition entry in the data set with Mus musculus [3] was “Active”. The inhibition result in the data set on Mus musculus [4] is “inactive”. Besides, the ED50 (in general, the dose that gives a 50% effect, or the effect in half of the subjects) in the data set on Mus musculus [5] came to 6 mg/kg. The inhibition entry with Mus musculus [5] is “Dose-dependent effect”. Besides, the Activity result with Mus musculus [7] and with Mus musculus [8] was “Non-toxic” throughout.
On to `Cc1cn([C@@H]2O[C@@]3(COP(O)(=S)O[C@@H]4[C@H]5OC[C@]4(CO)O[C@H]5n4cc(C)c(=O)[nH]c4=O)CO[C@@H]2[C@@H]3OP(O)(=S)OC[C@@]23CO[C@@H]([C@H](n4cnc5c(N)ncnc54)O2)[C@@H]3OP(O)(=S)OC[C@@]23CO[C@@H]([C@H](n4cc(C)c(=O)[nH]c4=O)O2)[C@@H]3OP(O)(=S)OC[C@@]23CO[C@@H]([C@H](n4cnc5nc(N)[nH]c(=O)c54)O2)[C@@H]3OP(O)(=S)OC[C@@]23CO[C@@H]([C@H](n4cnc5nc(N)[nH]c(=O)c54)O2)[C@@H]3OP(O)(=S)OC[C@@]23CO[C@@H]([C@H](N4CCC(N)=NC4=O)O2)[C@@H]3OP(O)(=S)OC[C@@]23CO[C@@H]([C@H](n4cc(C)c(=O)[nH]c4=O)O2)[C@@H]3OP(O)(=S)OC[C@@]23CO[C@@H]([C@H](n4cnc5nc(N)[nH]c(=O)c54)O2)[C@@H]3OP(O)(=S)OC[C@@]23CO[C@@H]([C@H](n4ccc(N)nc4=O)O2)[C@@H]3OP(O)(=S)OC[C@@]23CO[C@@H]([C@H](n4cnc5c(N)ncnc54)O2)[C@@H]3OP(O)(=S)OC[C@@]23CO[C@@H]([C@H](n4cnc5nc(N)[nH]c(=O)c54)O2)[C@@H]3OP(O)(=S)OC[C@@]23CO[C@@H]([C@H](n4cc(C)c(N)nc4=O)O2)[C@@H]3OP(O)(=S)OC[C@@]23CO[C@@H]([C@H](n4ccc(=O)[nH]c4=O)O2)[C@@H]3O)c(=O)nc1N` (stereo partly drawn), for which the result in the data set with Mus musculus [1] and in the data set with Mus musculus [2] was inactive. This compound came in with an ED50 with Mus musculus [5] of 3.1 mg/kg. The inhibition result in the data set on Mus musculus [5] is “Dose-dependent effect”. The figures for the Activity result in the data set with Mus musculus [7], in the data set with Mus musculus [8] and in the data set with Mus musculus [9] were “Toxic”, “Toxic” and “Non-toxic”, respectively.
Turning to `Cc1cn([C@@H]2O[C@@]3(CO)CO[C@@H]2[C@@H]3OP(O)(=S)OC[C@@]23CO[C@@H]([C@H](n4cc(C)c(=O)[nH]c4=O)O2)[C@@H]3OP(O)(=S)OC[C@@]23CO[C@@H]([C@H](n4cnc5c(=O)[nH]c(N)nc54)O2)[C@@H]3OP(O)(=S)OC[C@@]23CO[C@@H]([C@H](n4ccc(N)nc4=O)O2)[C@@H]3OP(O)(=S)OC[C@@]23CO[C@@H]([C@H](n4cc(C)c(=O)[nH]c4=O)O2)[C@@H]3OP(O)(=S)OC[C@@]23CO[C@@H]([C@H](n4cnc5ncnc(N)c54)O2)[C@@H]3OP(O)(=S)OC[C@@]23CO[C@@H]([C@H]([n+]4c[nH]c5nc(N)[nH]c(=O)c54)O2)[C@@H]3OP(O)(=S)OC[C@@]23CO[C@@H]([C@H](n4ccc(N)nc4=O)O2)[C@@H]3OP(O)(=S)OC[C@@]23CO[C@@H]([C@H](n4ccc(N)nc4=O)O2)[C@@H]3OP(O)(=S)OC[C@@]23CO[C@@H]([C@H](n4cc(C)c(=O)[nH]c4=O)O2)[C@@H]3OP(O)(=S)OC[C@@]23CO[C@@H]([C@H](n4ccc(N)nc4=O)O2)[C@@H]3OP(O)(=S)OC[C@@]23CO[C@@H]([C@H](n4cc(C)c(=O)[nH]c4=O)O2)[C@@H]3OP(O)(=S)OC[C@@]23CO[C@@H]([C@H]([n+]4c[nH]c5nc(N)[nH]c(=O)c54)O2)[C@@H]3OP(O)(=S)OC[C@@]23CO[C@@H]([C@H]([n+]4c[nH]c5nc(N)[nH]c(=O)c54)O2)[C@@H]3OP(O)(=S)OC[C@@]23CO[C@@H]([C@H](n4cnc5ncnc(N)c54)O2)[C@@H]3OP(O)(=S)OC[C@@]23CO[C@@H]([C@H](n4cc(C)c(=O)[nH]c4=O)O2)[C@@H]3OP(O)(=S)OC[C@@]23CO[C@@H]([C@H](n4cc(C)c(=O)[nH]c4=O)O2)[C@@H]3OP(O)(=S)OC[C@@]23CO[C@@H]([C@H](n4cc(C)c(=O)[nH]c4=O)O2)[C@@H]3O)c(=O)nc1N` (stereo partly drawn), the inhibition in vivo (as a rule, the relative decrease from the control value, in per cent) at 12 mg/kg in the data set on Mus musculus [10] was 90%. Besides, the Activity entry with Mus musculus [11] was “Toxic”.
